Measurements of several laboratories.
Lines come from different studies, so protocols differ. In brackets after ≈: the same amount, converted by molar mass.

SMILES	tested on	test	setting	endpoint	result
Cc1n[nH]c2ccc3nc(-c4ccc(C(=O)NCCN(C)C)cc4)c4c(c3c12)CCCCC4	NOMO-1	cell growth or viability	72 h	GI50	3.08 µM
CC(=O)ON=C1C=CC(=C(C#N)c2ccccc2)C=C1	Candidozyma auris	microbial killing, broth dilution	48 h	MFC	16 µg/mL (≈ 60.5 µM)
CCOC(=O)C1=C(CCl)NC(=O)NC1c1ccc(C)cc1 (stereo not shown)	–	DPPH scavenging	–	IC50	235 µM
CC(C)(C)c1cc(NC(=O)Nc2ccc(-c3cn4c(n3)sc3cc(OCCN5CCOCC5)ccc34)cc2)no1	NOMO-1	cell growth or viability	72 h	GI50	> 10 µM
CCOC(=O)C1=C(CCl)NC(=O)NC1c1cccc(C)c1 (stereo not shown)	–	DPPH scavenging	–	IC50	70.7 µM
O=C(C[C@@H](C(F)F)n1ccc(F)n1)N1CCC(O)(Cn2cnc3c(cnn3-c3ccc(F)cc3)c2=O)CC1	CAPAN-1	cell growth or viability, SRB	9.145 nM, 5 days	viability	94.6%
N#CC(=C1C=CC(=NOC(=O)OCc2ccccc2)C=C1)c1ccccc1	Candidozyma auris	microbial growth, broth dilution	48 h	MIC	64 µg/mL (≈ 180 µM)
CCc1nc(C(N)=O)c(Nc2ccc(N3CCC(N4CCN(C)CC4)CC3)c(OC)c2)nc1NC1CCOCC1	NOMO-1	cell growth or viability	72 h	GI50	2.54 µM
CCCCCCCCCCCCCCCCCC1NCCc2cc(O)c(O)cc21 (stereo not shown)	–	DPPH scavenging, absorbance	30 min, dark	IC50	34.8 µM
N[C@@H](CO)C(=O)Nc1ccccc1/N=c1\cc(-c2ccc3c(c2)OCO3)oc2ccccc12	MCF7	cell growth or viability, CCK-8	1 µM	inhibition	16.3%
CCOC(=O)C1=C(CSC2=NCCS2)NC(=O)NC1c1cccc(OC)c1 (stereo not shown)	–	DPPH scavenging	–	IC50	150 µM
COc1cc(C2NCCc3cc(O)c(O)cc32)ccc1O (stereo not shown)	–	DPPH scavenging, absorbance	30 min, dark	IC50	8.15 µM
C#CCON=C1C=CC(=C(C#N)c2ccccc2)C=C1	Candidozyma auris	microbial killing, broth dilution	48 h	MFC	64 µg/mL (≈ 246 µM)
Oc1cccc(-c2nc(N3CCOCC3)c3oc4ncccc4c3n2)c1	MCF7	cell growth or viability, CCK-8	1 µM	inhibition	13.9%
CC(C)=CC1NCCc2cc(O)c(O)cc21 (stereo not shown)	–	DPPH scavenging, absorbance	30 min, dark	IC50	54.2 µM
C=CC(=O)ON=C1C=CC(=C(C#N)c2ccccc2)C=C1	Candidozyma auris	microbial growth, broth dilution	48 h	MIC	16 µg/mL (≈ 57.9 µM)
Oc1ccc(C2NCCc3cc(O)c(O)cc32)cc1O (stereo not shown)	–	DPPH scavenging, absorbance	30 min, dark	IC50	8.14 µM
CCOC(=O)C1=C(CSC2=NCCS2)NC(=O)NC1c1cccc(Cl)c1 (stereo not shown)	–	DPPH scavenging	–	IC50	142 µM
Cc1n[nH]c2ccc3nc(-c4ccc(C(=O)NCCN(C)C)cc4F)c4c(c3c12)CCCCC4	NOMO-1	cell growth or viability	72 h	GI50	2.73 µM
CCOC(=O)C1=C(CSC2=NCCS2)NC(=O)NC1c1ccc(C(C)C)cc1 (stereo not shown)	–	DPPH scavenging	–	IC50	190 µM
CCCCCCCCC1NCCc2cc(O)c(O)cc21 (stereo not shown)	–	DPPH scavenging, absorbance	30 min, dark	IC50	65.3 µM
CCON=C1C=CC(=C(C#N)c2ccccc2)C=C1	Candidozyma auris	microbial growth, broth dilution	48 h	MIC	256 µg/mL (≈ 1020 µM)
C[C@H](Nc1ccc2c(c1)OCCn1cc(N3C(=O)OC[C@H]3C(F)F)nc1-2)C(N)=O	HCC1954	cell growth or viability, ATP luminescence	5 days	EC50	0.155 µM
CN(C)CCNC(=O)c1ccc(-c2nc3ccc4[nH]ncc4c3c3c2CCCC3)cc1	NOMO-1	cell growth or viability	72 h	GI50	0.568 µM
C#CCOC(=O)ON=C1C=CC(=C(C#N)c2ccccc2)C=C1	Candidozyma auris	microbial killing, broth dilution	48 h	MFC	32 µg/mL (≈ 105 µM)
CCOC(=O)C1=C(CCl)NC(=O)NC1c1ccc(F)cc1 (stereo not shown)	–	DPPH scavenging	–	IC50	246 µM
COc1cccc(C2NCCc3cc(O)c(O)cc32)c1 (stereo not shown)	–	DPPH scavenging, absorbance	30 min, dark	IC50	18.2 µM
NCCCC(=O)Nc1ccccc1/N=c1\cc(-c2ccc3c(c2)OCO3)oc2ccccc12	MCF7	cell growth or viability, CCK-8	1 µM	inhibition	10.2%
